Measurements from ChEMBL document CHEMBL3272222, “Heterocyclic and piperonylic acid esters of 1-methyl-4-piperidinol as analgesics” (J Med Chem, 1977).
Calls of active or inactive are those of the source. No cut-off for these calls is given here.

What was measured:
Mus musculus [1] = assay: Analgesic activity in mouse at 20 mg/kg, sc by hot-plate assay; assay type: functional, organism-based; parameters: dose 20 mg/kg
Procedure, shortened: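 Mouse hot-plate analgesia test. Compounds were given subcutaneously as water-soluble salts. ED50 values carry 95% confidence limits from probit analysis.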

Mus musculus [2] = assay: Analgesic activity in sc dosed mouse by hot-plate assay; assay type: functional
Procedure, shortened: (§1)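 Mice dosed subcutaneously with compounds as water-soluble salts. ED50 in mg/kg, with 95% confidence limits from probit analysis. Overt toxicity was also noted at the doses given.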

Mus musculus [3] = assay: Analgesic activity in sc dosed mouse by tail-flick assay; assay type: functional
Mus musculus [4] = assay: Analgesic activity in sc dosed mouse assessed as inhibition of p-phenylquinone-induced abdominal-stretching; assay type: functional
Mus musculus [5] = assay: Analgesic activity in mouse at 10 mg/kg, sc by tail-flick assay; assay type: functional, organism-based; parameters: dose 10 mg/kg
Mus musculus [6] = assay: Analgesic activity in mouse assessed as inhibition of p-phenylquinone-induced abdominal-stretching at 10 mg/kg, sc; assay type: functional, organism-based; parameters: dose 10 mg/kg
Procedure, shortened: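 Mice were dosed subcutaneously with test compounds as water-soluble salts and then run in the tail-flick assay and in the p-phenylquinone-induced abdominal-stretching (PPQ) assay.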

Mus musculus [7] = assay: Toxicity in mouse at 20 mg/kg, sc; assay type: organism-based; parameters: dose 20 mg/kg, route subcutaneous; conditions: in vivo
Procedure, shortened: (§2)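 Toxic signs were recorded in mice during analgesic testing after subcutaneous doses of the compounds, given as water-soluble salts.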

[8] = target: Opioid receptor (Rattus norvegicus) (UniProt P33533+P34975+P33535); conditions: Brain
Sequence of Opioid receptor (Rattus norvegicus) (P33533 whole entry, looked up): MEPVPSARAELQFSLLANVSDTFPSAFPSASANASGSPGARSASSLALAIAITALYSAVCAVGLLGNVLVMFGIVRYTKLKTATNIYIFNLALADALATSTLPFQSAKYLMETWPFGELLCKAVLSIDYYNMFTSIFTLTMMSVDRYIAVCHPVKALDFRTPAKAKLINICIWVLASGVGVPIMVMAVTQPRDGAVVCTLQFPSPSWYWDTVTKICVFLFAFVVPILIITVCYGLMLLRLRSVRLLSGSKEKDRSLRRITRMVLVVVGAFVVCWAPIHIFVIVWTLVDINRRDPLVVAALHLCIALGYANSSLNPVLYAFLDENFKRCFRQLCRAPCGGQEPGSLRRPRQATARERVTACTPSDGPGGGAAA
Sequence of Opioid receptor (Rattus norvegicus) (P33535 whole entry, looked up): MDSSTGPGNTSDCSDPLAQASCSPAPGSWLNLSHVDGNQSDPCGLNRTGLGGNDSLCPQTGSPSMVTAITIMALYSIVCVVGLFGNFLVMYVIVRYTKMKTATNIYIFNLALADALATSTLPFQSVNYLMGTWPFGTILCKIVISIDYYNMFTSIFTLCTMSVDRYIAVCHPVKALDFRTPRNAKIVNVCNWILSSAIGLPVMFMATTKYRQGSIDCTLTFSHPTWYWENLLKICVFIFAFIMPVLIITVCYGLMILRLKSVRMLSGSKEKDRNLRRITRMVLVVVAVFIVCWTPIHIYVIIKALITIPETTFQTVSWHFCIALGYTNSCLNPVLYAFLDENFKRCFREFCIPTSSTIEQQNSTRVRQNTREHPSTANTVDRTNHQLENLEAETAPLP
Sequence of Opioid receptor (Rattus norvegicus) (P34975 whole entry, looked up): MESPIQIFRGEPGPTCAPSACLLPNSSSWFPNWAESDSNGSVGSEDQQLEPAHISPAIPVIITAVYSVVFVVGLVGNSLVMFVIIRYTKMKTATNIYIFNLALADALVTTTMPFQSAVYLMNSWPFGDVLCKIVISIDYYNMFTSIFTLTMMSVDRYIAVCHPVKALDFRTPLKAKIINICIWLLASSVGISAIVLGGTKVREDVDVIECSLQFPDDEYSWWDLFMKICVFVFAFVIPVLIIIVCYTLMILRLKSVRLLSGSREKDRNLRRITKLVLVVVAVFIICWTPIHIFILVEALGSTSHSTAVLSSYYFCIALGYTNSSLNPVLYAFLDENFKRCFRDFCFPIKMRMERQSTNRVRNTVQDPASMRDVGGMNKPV

Mus musculus [9] = assay: Analgesic activity in sc dosed mouse by Nilsen method; assay type: functional; procedure, shortened: as §1
Mus musculus [10] = assay: Toxicity in mouse at 40 mg/kg, sc; assay type: organism-based; parameters: dose 40 mg/kg, route subcutaneous; conditions: in vivo; procedure, shortened: as §2
Mus musculus [11] = assay: Toxicity in mouse at 50 mg/kg, sc; assay type: organism-based; parameters: dose 50 mg/kg, route subcutaneous; conditions: in vivo; procedure, shortened: as §2
Mus musculus [12] = assay: Toxicity in mouse at 60 mg/kg, sc; assay type: organism-based; parameters: dose 60 mg/kg, route subcutaneous; conditions: in vivo; procedure, shortened: as §2
Rhesus monkey [13] = assay: Toxicity in nonwithdrawn monkey assessed as mild abstinence signs at 6 mg/kg administered as single dose; assay type: organism-based, Macaca mulatta; parameters: dose 6 mg/kg; conditions: in vivo
Rhesus monkey [14] = assay: Toxicity in nonwithdrawn monkey assessed as mild CNS depression at 6 mg/kg administered as single dose; assay type: organism-based, Macaca mulatta; parameters: dose 6 mg/kg; conditions: in vivo
Rhesus monkey [15] = assay: Toxicity in monkey assessed as piloerection at 12 mg/kg administered as single dose; assay type: organism-based, Macaca mulatta; parameters: dose 12 mg/kg; conditions: in vivo
Rhesus monkey [16] = assay: Toxicity in monkey assessed as tremors at 12 mg/kg administered as single dose; assay type: organism-based, Macaca mulatta; parameters: dose 12 mg/kg; conditions: in vivo
Rhesus monkey [17] = assay: Toxicity in monkey assessed as retching at 12 mg/kg administered as single dose; assay type: organism-based, Macaca mulatta; parameters: dose 12 mg/kg; conditions: in vivo
Rhesus monkey [18] = assay: Toxicity in monkey assessed as increased respiration at 12 mg/kg administered as single dose; assay type: organism-based, Macaca mulatta; parameters: dose 12 mg/kg; conditions: in vivo
Mus musculus [19] = assay: Toxicity in mouse at 30 mg/kg, sc; assay type: organism-based; parameters: dose 30 mg/kg, route subcutaneous; conditions: in vivo; procedure, shortened: as §2
Rhesus monkey [20] = assay: Toxicity in monkey assessed as morphine-like dependence liability; assay type: organism-based, Macaca mulatta; conditions: in vivo
Procedure, shortened: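 Physical dependence liability of the morphine type was assessed in Rhesus monkeys.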

Rhesus monkey [21] = assay: Toxicity in monkey assessed as increase in severity of abstinence signs at 6 mg/kg administered as single dose; assay type: organism-based, Macaca mulatta; parameters: dose 6 mg/kg; conditions: in vivo
Procedure, shortened: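 Rhesus monkeys were used in single-dose suppression tests for physical dependence. The compound was given at 6.0 mg/kg and the severity of abstinence signs was scored.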

For Cc1c(C(=O)OC2CCN(C)CC2)c(C)n(C)c1C, the Activity (Mus musculus [1]) was “Active”.

With Cc1[nH]c(C)c(C(=O)OC2CCCN(C)C2)c1C (stereo not given) the ED50 (Mus musculus [2]) was “inactive”.

CN1CCC(OC(=O)c2ccoc2)CC1.O=C(O)/C=C\C(=O)O showed an ED50 (Mus musculus [2]) of 27.9 mg/kg.

In the case of CN1CCCC(COC(=O)c2ccc3c(c2)OCO3)C1.Cl (stereo not given), the ED50 (Mus musculus [2]) is reported as 22.7 mg/kg.

CN1CCC(OC(=O)C2c3ccccc3Oc3ccccc32)CC1.Cl was tested, and the ED50 (Mus musculus [2]) was 35 mg/kg.

Cc1[nH]c(C)c(C(=O)OC2CCN(C)CC2)c1C was tested, and the ED50 (Mus musculus [3]) was 15.1 mg/kg, the ED50 (Mus musculus [4]) was 15.1 mg/kg and the Activity (Mus musculus [5]) was “Active”. The Activity (Mus musculus [6]) was “Active”, the Activity (Mus musculus [7]) was “Non-toxic” and the ED50 [8] was 1 µM.

With CCOC(=O)C1(c2ccccc2)CCN(C)CC1 the ED50 [8] was 0.7 µM.

With CN1CCC(OC(=O)c2ccc3ncccc3c2)CC1.Cl the ED50 (Mus musculus [2]) was 9.3 mg/kg, the ED50 (Mus musculus [9]) was 29.7 mg/kg and the Activity (Mus musculus [10]) was “Non-toxic”. For the same compound, the Activity (Mus musculus [11]) was “Toxic” and the ED50 [8] was greater than 100 µM.

In the case of CN1CCC(OC(=O)c2cnc3ccccc3n2)CC1, the ED50 (Mus musculus [2]) is reported as “inactive”.

CN1CCC(OC(=O)c2ccc(Br)o2)CC1.Cl was tested, and the ED50 (Mus musculus [2]) was 17.7 mg/kg.

For CN1CCC(OC(=O)c2cnc3ccccc3c2)CC1.Cl, the ED50 (Mus musculus [2]) was 11.2 mg/kg and the Activity (Mus musculus [12]) was “Non-toxic”.

Work on CN1CCC(OC(=O)c2ccncc2)CC1.O=C(O)/C=C\C(=O)O yielded an ED50 (Mus musculus [2]) of 44.2 mg/kg.

Cc1ccc(C(=O)OC2CCN(C)CC2)cc1C was tested, and the Activity (Mus musculus [1]) was “Active”.

For CN1CCC(OC(=O)c2cccs2)CC1.Cl, the ED50 (Mus musculus [2]) was 13.3 mg/kg, the ED50 (Mus musculus [9]) was “inactive” and the Activity (Mus musculus [10]) was “Non-toxic”. The ED50 [8] was greater than 100 µM.

For CN1CCC(OC(=O)c2ccco2)CC1.O=C(O)/C=C\C(=O)O, the ED50 (Mus musculus [2]) was 12.5 mg/kg and the Activity (Mus musculus [11]) was “Non-toxic”.

With CN1CCC(OC(=O)c2ccc3c(c2)OCO3)CC1.Cl the Activity (Rhesus monkey [13]) was “Toxic”, the Activity (Rhesus monkey [14]) was “Toxic” and the Activity (Rhesus monkey [15]) was “Toxic”. For the same compound, the Activity (Rhesus monkey [16]) was “Toxic”, the Activity (Rhesus monkey [17]) was “Toxic” and the Activity (Rhesus monkey [18]) was “Toxic”. The Activity (Mus musculus [19]) was “Non-toxic”, the Activity (Rhesus monkey [20]) was “Non-toxic” and the Activity (Rhesus monkey [21]) was “Toxic”. The ED50 [8] was 30 µM.

Cc1ccc(C(=O)OC2CCN(C)CC2)s1 was tested, and the ED50 (Mus musculus [2]) was “inactive”.
